ChEMBL document CHEMBL3632461 (J Med Chem, 2015)
One block for each compound: values may come before it. The source made the active and inactive calls. The rule behind the calls is not given here.

Experiments:
[1] = Retention time of the compound in sodium phosphate buffer at 10 uM after 60 mins by LC-MS/MS analysis in presence of H2O2; format: physicochemical; settings: 1 h
[2] = Drug level in sodium phosphate buffer treated with 10 uM PTU after 60 mins by LC-MS/MS analysis in presence of human MPO/H2O2/Cl-; format: physicochemical; settings: 1 h
[3] = biological target: T1, Thyroid peroxidase (Homo sapiens) (UniProt P07202); assay: Inhibition of TPO (unknown origin) using Amplex Red as substrate assessed as formation of resorufin by measuring ratio of Kinact to Ki measured every 20 secs by spectrophotometric analysis
T1 sequence (whole entry): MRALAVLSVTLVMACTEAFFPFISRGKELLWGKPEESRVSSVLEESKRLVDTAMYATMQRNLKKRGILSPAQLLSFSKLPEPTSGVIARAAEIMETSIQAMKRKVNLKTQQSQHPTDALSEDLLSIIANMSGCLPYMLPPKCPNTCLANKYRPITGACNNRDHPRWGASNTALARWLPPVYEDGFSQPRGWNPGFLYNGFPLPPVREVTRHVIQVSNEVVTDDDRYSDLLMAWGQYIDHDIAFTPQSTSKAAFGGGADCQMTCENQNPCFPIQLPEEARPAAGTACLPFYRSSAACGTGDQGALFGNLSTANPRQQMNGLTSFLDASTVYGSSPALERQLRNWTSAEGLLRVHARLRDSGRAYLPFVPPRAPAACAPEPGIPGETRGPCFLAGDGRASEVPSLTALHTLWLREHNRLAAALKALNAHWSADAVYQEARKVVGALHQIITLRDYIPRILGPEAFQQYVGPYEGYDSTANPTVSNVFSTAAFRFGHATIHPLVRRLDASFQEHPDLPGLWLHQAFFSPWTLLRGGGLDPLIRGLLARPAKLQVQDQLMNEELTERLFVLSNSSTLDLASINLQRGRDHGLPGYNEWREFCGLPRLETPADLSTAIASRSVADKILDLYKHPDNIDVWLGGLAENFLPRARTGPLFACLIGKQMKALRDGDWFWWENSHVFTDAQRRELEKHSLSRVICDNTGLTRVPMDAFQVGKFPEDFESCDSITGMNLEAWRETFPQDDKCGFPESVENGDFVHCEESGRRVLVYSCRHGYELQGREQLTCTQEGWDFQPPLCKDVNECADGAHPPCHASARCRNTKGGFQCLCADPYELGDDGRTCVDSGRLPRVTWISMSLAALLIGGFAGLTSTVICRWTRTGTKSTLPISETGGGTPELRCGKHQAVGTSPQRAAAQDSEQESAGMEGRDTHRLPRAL
Summary of the method: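 Amplex Red oxidation to resorufin in 50 mM sodium phosphate pH 7.4, 150 mM NaCl, 1 mM DTPA, 2 μM H2O2, 30 μM Amplex Red, 2% DMSO. Reaction started by adding TPO. Background rate measured with bovine catalase added and subtracted. Fluorescence (ex 530/em 580) read every 20 s at room temperature. kinact/KI taken from initial rates over the first 300 s. Geometric mean of at least two experiments.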

[4] = Lipophilicity, log D of the compound at pH 7.4 by shake-flask method; format: physicochemical; settings: buffer
[5] = biological target: T2, Myeloperoxidase (Homo sapiens) (UniProt P05164); assay: (§1) Inhibition of peroxidase activity of MPO isolated from human polynuclear leukocytes using Amplex Red as substrate assessed as formation of resorufin measured every 20 secs by spectrophotometric analysis
T2 sequence (whole entry): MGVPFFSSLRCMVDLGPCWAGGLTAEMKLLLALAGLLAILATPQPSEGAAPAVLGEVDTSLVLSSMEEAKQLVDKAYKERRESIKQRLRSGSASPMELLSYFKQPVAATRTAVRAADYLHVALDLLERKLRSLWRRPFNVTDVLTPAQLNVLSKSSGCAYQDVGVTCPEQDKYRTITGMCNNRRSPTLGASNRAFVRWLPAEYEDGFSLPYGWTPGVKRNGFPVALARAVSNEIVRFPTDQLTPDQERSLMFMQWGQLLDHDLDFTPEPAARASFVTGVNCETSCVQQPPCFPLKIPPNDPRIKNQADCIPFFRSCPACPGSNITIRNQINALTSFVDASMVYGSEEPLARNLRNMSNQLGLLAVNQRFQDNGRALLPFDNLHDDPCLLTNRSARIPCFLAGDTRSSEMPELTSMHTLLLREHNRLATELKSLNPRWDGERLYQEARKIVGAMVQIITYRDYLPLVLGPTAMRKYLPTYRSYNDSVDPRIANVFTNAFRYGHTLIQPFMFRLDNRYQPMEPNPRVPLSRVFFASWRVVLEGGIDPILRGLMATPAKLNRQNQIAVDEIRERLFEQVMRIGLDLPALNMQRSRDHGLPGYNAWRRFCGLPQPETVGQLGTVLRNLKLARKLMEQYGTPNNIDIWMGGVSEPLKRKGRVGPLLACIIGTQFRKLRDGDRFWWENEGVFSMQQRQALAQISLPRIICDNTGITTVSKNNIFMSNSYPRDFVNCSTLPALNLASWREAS

[6] = biological target: T3, Myeloperoxidase (Homo sapiens, UniProt P05164); assay: as §1
T3 sequence (P05164 whole entry): T2 sequence (whole entry)

[7] = biological target: T2, Myeloperoxidase (Homo sapiens); assay: Inhibition of peroxidase activity of MPO isolated from human polynuclear leukocytes using Amplex Red as substrate assessed as formation of resorufin by measuring ratio of Kinact to Ki measured every 20 secs by spectrophotometric analysis
Summary of the method: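 Enzyme purified from human polynuclear leukocytes. Buffer: 50 mM sodium phosphate pH 7.4, 150 mM NaCl, 1 mM DTPA, 2 μM H2O2, 30 μM Amplex Red, inhibitor or DMSO. Resorufin fluorescence (ex 530/em 580) read every 20 s at room temperature. Progress curves fitted for kobs at each concentration. kinact/KI derived from the kobs versus [I] fit or slope. Geometric mean of at least two experiments.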

[8] = biological target: T3, Myeloperoxidase; assay: Irreversible inhibition of MPO in LPS-stimulated human whole blood after 4 hrs by Amplex Red/H2O2-based fluorescence plate reader analysis
Summary of the method: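 Heparinized whole blood from healthy human volunteers, stimulated with bacterial LPS and incubated with compound for 4 h. MPO captured on anti-MPO antibody plates and washed; residual activity measured with Amplex Red and H₂O₂. IC₅₀ reported as geometric mean [90% CI].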

[9] = Retention time of the compound by LC-MS/MS analysis in presence of human MPO/H2O2/Cl-/excess GSH; format: physicochemical
[10] = Apparent permeability across RRCK cells; format: ADME, cell-based, Canis lupus familiaris, MDCKII-LE; settings: dog, MDCK
Summary of the method: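 Passive permeability measured in Ralph−Russ canine kidney (RRCK) cells, a low-transporter line isolated from Madin−Darby canine kidney cells; reported as P_app (10⁻⁶ cm/s).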

[11] = system: Liver microsome; assay: Intrinsic apparent clearance in human liver microsomes; format: ADME
Summary of the method: (§2)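 Stability incubations in NADPH-supplemented human liver microsomes or cryopreserved human hepatocytes. Total apparent intrinsic clearance scaled from the in vitro half-life; microsomes reported per mg protein, hepatocytes per 10⁶ cells.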

[12] = Fraction unbound in human plasma by equilibrium dialysis method; format: ADME, cell-free
Summary of the method: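 Fraction unbound in human plasma measured by equilibrium dialysis; mean of three individual determinations.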

[13] = system: Hepatocyte; assay: Intrinsic apparent clearance in human hepatocytes assessed per 10^6 cells; format: ADME, cell-based; summary of the method: as §2
[14] = Plasma clearance in Wistar rat at 1 mg/kg, iv and 3 or 5 mg/kg, po; format: ADME, organism-based
Summary of the method: (§3)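 Male CD-1 mice (25−35 g), cannulated Wistar-Han rats (250 g), beagle dogs (12 kg) and cynomolgus monkeys (7 kg), fasted overnight and fed 1.0 or 2.0 h after dosing. iv 1 mg/kg in saline or 12% sulfobutyl ether β-cyclodextrin; po 3 or 5 mg/kg in 0.5% methylcellulose. Parameters calculated from plasma concentration−time data; mean ± SD for n = 3, individual values for n = 2.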

[15] = Plasma clearance in Beagle dog at 1 mg/kg, iv and 3 or 5 mg/kg, po; format: ADME, organism-based, Canis lupus familiaris; summary of the method: as §3
[16] = Volume of distribution at steady state in Wistar rat at 1 mg/kg, iv and 3 or 5 mg/kg, po; format: ADME, organism-based; settings: in vivo, read-out: Vdss
Summary of the method: (§4)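 Male mice, rats, dogs and cynomolgus monkeys, fasted overnight, fed after dosing. Intravenous dose 1 mg/kg in saline or 12% sulfobutyl ether β-cyclodextrin; oral arm 3 or 5 mg/kg in 0.5% methylcellulose. Steady-state volume derived from plasma concentration−time data; mean ± SD for n = 3, individual values for n = 2.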

[17] = Volume of distribution at steady state in Beagle dog at 1 mg/kg, iv and 3 or 5 mg/kg, po; format: ADME, organism-based, Canis lupus familiaris; settings: in vivo, read-out: Vdss; summary of the method: as §4
[18] = Elimination half life in Wistar rat at 1 mg/kg, iv and 3 or 5 mg/kg, po; format: ADME, organism-based; settings: in vivo, read-out: beta t1/2 (converted); summary of the method: as §3
[19] = Elimination half life in Beagle dog at 1 mg/kg, iv and 3 or 5 mg/kg, po; format: ADME, organism-based, Canis lupus familiaris; settings: in vivo, read-out: beta t1/2 (converted); summary of the method: as §3
[20] = Tmax in Wistar rat at 3 or 5 mg/kg, po; format: ADME, organism-based; settings: in vivo
Summary of the method: (§5)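 Male animals (CD-1 mice 25−35 g, cannulated Wistar-Han rats 250 g, beagle dogs 12 kg, cynomolgus monkeys 7 kg), fasted overnight and fed 1.0 or 2.0 h after dosing, water ad libitum. Oral dose 3 or 5 mg/kg in 0.5% methylcellulose. Parameters calculated from plasma concentration−time data; mean ± SD for n = 3, individual values for n = 2.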

[21] = Tmax in Beagle dog at 3 or 5 mg/kg, po; format: ADME, organism-based, Canis lupus familiaris; settings: in vivo; summary of the method: as §5
[22] = Oral bioavailability in Wistar rat at 3 or 5 mg/kg; format: ADME, organism-based; settings: in vivo
Summary of the method: (§6)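 Male CD-1 mice, Wistar-Han rats, beagle dogs and cynomolgus monkeys, fasted overnight and fed after dosing. Given po at 3 or 5 mg/kg in 0.5% methylcellulose, with an iv reference dose of 1 mg/kg. Bioavailability derived from plasma concentration−time data; mean ± SD (n = 3) or individual values (n = 2).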

[23] = Oral bioavailability in Beagle dog at 3 or 5 mg/kg; format: ADME, organism-based, Canis lupus familiaris; settings: in vivo; summary of the method: as §6
[24] = biological target: T3, Myeloperoxidase; assay: Inhibition of peroxidase activity of MPO isolated from human polynuclear leukocytes using Amplex Red as substrate assessed as formation of resorufin after 300 secs by spectrophotometric analysis
[25] = biological target: T2, Myeloperoxidase (Homo sapiens); settings: 0.47 to 30 uM
[26] = biological target: T2, Myeloperoxidase (Homo sapiens); settings: 24 uM
[27] = biological target: T2, Myeloperoxidase (Homo sapiens); settings: 24 uM; remark: listed apart in the source

Retention_time [1]: 14.99 min
Compound: COc1ccc(-c2cc(=O)nc3n2CCO3)c(OC)c1

Drug metabolism [2]: metabolite_detected
Compound: CCCc1cc(=O)nc(S(=O)O)[nH]1

log(ratio) [3]: < 0.5
logD [4]: 2.6
pKinact [5]: 2.43
Ki [6]: 0.501 µM
log(ratio) [7]: 3.87
IC50 [8]: 11 µM
Retention_time [9]: 25.4 min
Papp [10]: 26 ×10⁻⁶ cm/s
CLH(app) [11]: 11 µL/min/mg
Compound: COc1ccc(-c2cc(=O)[nH]c(=S)n2CCOC(C)C)c(OC)c1

Drug metabolism [2]: metabolite_detected
Compound: CCCc1cc(=O)nc(SSc2nc(=O)cc(CCC)[nH]2)[nH]1

Retention_time [9]: 15.7 min
Compound: COc1ccc(-c2cc(=O)nc(SC[C@H](NC(=O)CC[C@H](N)C(=O)O)C(=O)NCC(=O)O)n2CCOC(C)C)c(OC)c1

log(ratio) [3]: < 0.5
logD [4]: -1.4
log(ratio) [7]: 4.03
Papp [10]: 1.5 ×10⁻⁶ cm/s
fraction unbound [12]: 0.9
CLH(app) [11]: < 8 µL/min/mg
CLH(app) [13]: < 6 µL/min
clearance [14]: 38.6 mL/min/kg
clearance [15]: 4.1 mL/min/kg
Vd [16]: 0.59 L/kg
Vd [17]: 0.86 L/kg
half-life [18]: 48.6 min
half-life [19]: 155 min
Tmax [20]: 45 min
Tmax [21]: 60 min
bioavailability [22]: 3%
bioavailability [23]: 8%
Compound: COc1ccc(-c2cc(=O)[nH]c(=S)n2CC(=O)NCCN)c(OC)c1

log(ratio) [3]: 2.86
logD [4]: 1.3
log(ratio) [7]: 3.36
IC50 [8]: 6.2 µM
Compound: COc1ccccc1-c1cc(=O)[nH]c(=S)[nH]1

Drug metabolism [2]: metabolite_detected
Compound: CCCc1cc(=O)nc(S(=O)(=O)O)[nH]1

IC50 [24]: 2.81 µM
IC50 [8]: 5.7 µM
inhibition [25]: tde
inhibition [26]: Active
inhibition [27]: inactive
Compound: CCCc1cc(=O)[nH]c(=S)[nH]1 [PROPYLTHIOURACIL]
